One may read the pIC50 as the negative decadic logarithm of the IC50, by convention in mol/L. Broadly, the CC50 is the concentration at which the toxic effect on the cells reaches its halfway point. As usually defined, the pEC50 is the negative decadic logarithm of the EC50, by convention in mol/L. Broadly, the pKd is the negative decadic logarithm of the Kd, by convention in mol/L.

Data set [1] is described as follows: Cytotoxicity against African green monkey Vero cells assessed as effect on cell morphology by microscopic analysis. In kind it is cell-based. To be noted: chlorocebus sabaeus. In short, it runs like this:
(§1)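 Vero cells were treated with a compound dilution series in DMEM 2% FCS for 5 days at 37 °C, in parallel with the antiviral assay. MCC is the lowest concentration giving a microscopically detectable change in morphology. CC50 is the concentration halving cell number in mock-infected cultures, counted by Coulter counter.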

The nature of data set [2]: Inhibition of SARS CoV-2 main protease using DABCYL-KTSAVLQ1SGFRKM-E(EDANS)-NH2 as substrate preincubated for 30 mins followed by substrate addition and measured after 4 hrs by multimode microplate reader assay. More on the design: species or system Severe acute respiratory syndrome coronavirus 2.
The test system of a further data set is Vero. The data set can be described thus: Cytotoxicity against African green monkey Vero cells assessed as reduction in cell viability by coulter counter method. It counts as cell-based. Conditions: chlorocebus sabaeus. In a few lines:
as §1

In data set [3] the test system is SARS-CoV-2. The data set can be described thus: Antiviral activity against Severe acute respiratory syndrome coronavirus 2 UC-1074 infected in African green monkey Vero cells assessed as reduction in plaque formation measured after 5 days by microscopic analysis. It counts as functional, organism-based. Conditions: Severe acute respiratory syndrome coronavirus 2, UC-1074, Vero, 120 h.

A short description of data set [4]: Inhibition of SARS CoV-2 papain-like protease using Z-Arg-Leu-Arg-Gly-Gly-AMC as substrate preincubated for 30 mins followed by substrate addition and measured after 50 mins by multimode plate reader method. More on the design: species or system Severe acute respiratory syndrome coronavirus 2.
In data set [5] the test system is SARS-CoV-2. The data set can be described thus: Antiviral activity against Severe acute respiratory syndrome coronavirus 2 UC-1075 infected in African green monkey Vero cells assessed as reduction in plaque formation measured after 5 days by microscopic analysis. Conditions: Severe acute respiratory syndrome coronavirus 2, UC-1075, Vero, 120 h. It counts as functional, organism-based.

The next data set deals with Spike glycoprotein (Severe acute respiratory syndrome coronavirus 2, UniProt P0DTC2). In words: Binding affinity to CM5 sensor chip immobilized SARS-CoV-2 spike glycoprotein assessed as dissociation constant by SPR analysis. In short, it runs like this: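 Spike protein (1.25 μM in 10 mM sodium acetate, pH 4.59) was amine-coupled to about 11500 RU, with the first channel as reference. Running buffer was 10× diluted HBS-P plus 5% DMSO. Compounds at 0.75–100 μM were injected at 25 °C and 20 μL/min, with 90 s association and 600 s dissociation. Runs were in triplicate; KD came from a global 1:1 fit.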
On the technique in general: Surface plasmon resonance follows binding to a sensor surface in real time, without labels.

pEC50, pIC50, pKd: −log10 of the molar value. Where a SMILES comes first, the peptide text is derived from it. [ ]: non-standard residue; d: D form. The star is where a group is joined. AllylGly = C=CC[C@H](N)C(=O)O; Boc = CC(C)(C)OC(=O)*; NHBn = c1ccc(CN*)cc1; NHtBu = CC(C)(C)N*; ClAc = O=C(CCl)*

In the case of `CC(C)C[C@H](NCc1ccc(-c2ccccc2)cc1)C(=O)N[C@@H](Cc1c[nH]c2ccccc12)C(=O)NCc1ccccc1`, the MCC in data set [1] is more than 20 µM. The pIC50 in data set [2] is 4.63; in data set [4], less than 4.60. Moreover, the CC50 in the data set with Vero worked out at 34.7 µM. The pEC50 in the data set with SARS-CoV-2 [3] and with SARS-CoV-2 [5] was less than 5.40 in each case.

With `C#CC[C@H](NCc1ccccc1)C(=O)N[C@@H](Cc1c[nH]c2ccccc12)C(=O)NCc1ccc(-c2ccccc2)cc1`, in data set [1], the MCC was not below 100 µM. Besides, the figures for the pIC50 in data set [2] and in data set [4] were 5.54 and less than 4.60, respectively. Moreover, the CC50 with Vero was determined as 51.5 µM. The pEC50 is 5.05 in the data set on SARS-CoV-2 [3] and 4.96 in the data set on SARS-CoV-2 [5].

For `CCC(CC)COC(=O)[C@H](C)N[P@](=O)(OC[C@H]1O[C@@](C#N)(c2ccc3c(N)ncnn23)[C@H](O)[C@@H]1O)Oc1ccccc1`, in data set [1], the MCC is more than 40 µM. Besides, the CC50 in the data set with Vero is more than 40 µM. For the same molecule, the results for the pEC50 in the data set on SARS-CoV-2 [3] and in the data set on SARS-CoV-2 [5] were 6.06 and 6.21, respectively.

Consider `CC(C)(C)NC(=O)[C@H](Cc1c[nH]c2ccccc12)NC(=O)[C@@H]1CCCN1C(=O)OC(C)(C)C` (Boc-Pro-Trp-NHtBu), for which the MCC in data set [1] was more than 100 µM. Further, the pIC50 in data set [2] is 5.30; in data set [4] it was less than 4.60. In addition, the CC50 in the data set on Vero is more than 100 µM. The pEC50 with SARS-CoV-2 [3] and with SARS-CoV-2 [5] was less than 4.00 in each case. Further, on Spike glycoprotein, the pKd is less than 4.60.

Consider `CC(C)(C)NC(=O)[C@H](Cc1c[nH]c2ccccc12)NC(=O)[C@H](Cc1ccccc1)NCc1ccc(-c2ccccc2)cc1`, for which, in data set [1], the MCC is more than 100 µM. Moreover, the pIC50 in data set [2] and in data set [4] was less than 4.60 throughout. For the same molecule, in the data set on Vero, the CC50 was determined as 1.49 µM. Further, the pEC50 in the data set on SARS-CoV-2 [3] is 5.66; in the data set on SARS-CoV-2 [5] it was 5.70. Also, at Spike glycoprotein, the pKd is 4.72.

As for `C#CC[C@H](NC(=O)OC(C)(C)C)C(=O)N(Cc1ccccc1)Cc1cn(C)c2ccc(C(=O)OC)cc12`, the MCC in data set [1] was 100 µM. The pIC50 in data set [2] and in data set [4] was less than 4.60 throughout. Further, the CC50 in the data set with Vero came to 8.09 µM. The pEC50 is 5.40 in the data set on SARS-CoV-2 [3] and 4.70 with SARS-CoV-2 [5]. In addition, the pKd on Spike glycoprotein was 4.94.

Regarding `C#CC[C@H](NCCC)C(=O)N[C@@H](Cc1c[nH]c2ccccc12)C(=O)NCc1ccc(-c2ccccc2)cc1`, the MCC in data set [1] is more than 100 µM. Also, the pIC50 in data set [2] is 4.64; in data set [4], less than 4.60. Also, the cytotoxic concentration (CC50) in the data set on Vero worked out at 42.4 µM. Besides, the negative-log EC50 (pEC50) in the data set on SARS-CoV-2 [3] and with SARS-CoV-2 [5] was less than 4.70 each time.

For `C=CC[C@H](NC(=O)CCl)C(=O)N[C@@H](Cc1c[nH]c2ccccc12)C(=O)NCc1ccccc1` (ClAc-[AllylGly]-Trp-NHBn), the MCC in data set [1] is 100 µM. In addition, the pIC50 is 5.76 in data set [2] and 6.17 in data set [4]. The CC50 in the data set on Vero is 38.7 µM. Moreover, the pEC50 in the data set with SARS-CoV-2 [3] was 6.49; in the data set on SARS-CoV-2 [5], 5.86. Also, the pKd on Spike glycoprotein is less than 4.60.

As to `COC(=O)c1ccc2c(c1)c(CN(CCc1ccc(-c3ccccc3)cc1)Cc1ccccc1)cn2CC(C)C`, the MCC in data set [1] is 100 µM. Further, the pIC50 in data set [2] and in data set [4] was less than 4.60 throughout. Moreover, the CC50 with Vero was 31.5 µM. The pEC50 in the data set on SARS-CoV-2 [3] was 5.22; with SARS-CoV-2 [5], 6.36. For the same molecule, the negative logarithm of the Kd (pKd) at Spike glycoprotein is 5.49.

As to `CC(C)C[C@H](NCc1ccc(-c2ccccc2)cc1)C(=O)N[C@@H](Cc1c[nH]c2ccccc12)C(=O)NC(C)(C)C`, the MCC in data set [1] came out at 20 µM. Besides, the pIC50 is 5.76 in data set [2] and less than 4.60 in data set [4]. For the same molecule, in the data set on Vero, the CC50 amounted to 10.6 µM. The negative-log EC50 (pEC50) in the data set with SARS-CoV-2 [3] and in the data set on SARS-CoV-2 [5] was less than 5.40 throughout. For the same molecule, the negative-log Kd (pKd) on Spike glycoprotein is less than 4.60.

In the case of `C#CC[C@H](NCc1ccc(-c2ccccc2)cc1)C(=O)N[C@@H](Cc1c[nH]c2ccccc12)C(=O)NC(C)(C)C`, the MCC in data set [1] came to 20 µM. Moreover, the pIC50 in data set [2] and in data set [4] was less than 4.60 each time. The cytotoxic concentration (CC50) with Vero turned out to be 4.67 µM. Moreover, the pEC50 with SARS-CoV-2 [3] and with SARS-CoV-2 [5] was less than 5.40 each time. Besides, on Spike glycoprotein, the pKd was less than 4.60.

Take `C=CC[C@H](NCc1ccccc1)C(=O)N[C@@H](Cc1c[nH]c2ccccc12)C(=O)NCc1ccc(-c2ccccc2)cc1`: the MCC in data set [1] was more than 100 µM. Moreover, the negative-log IC50 (pIC50) in data set [2] and in data set [4] was less than 4.60 each time. The CC50 in the data set on Vero came out at 78.4 µM. For the same molecule, the pEC50 is 4.20 in the data set with SARS-CoV-2 [3] and less than 4.70 in the data set with SARS-CoV-2 [5]. Moreover, on Spike glycoprotein, the pKd was less than 4.60.
